Assay results as given in ChEMBL document CHEMBL3813688, “Synthesis, antitumor activity and mechanism of action of novel 1,3-thiazole derivatives containing hydrazide-hydrazone and carboxamide moiety” (Bioorg Med Chem Lett, 2016).
Values after ≈ are worked out from the molar mass of the structure shown.

Tests used:
HeLa [1] = experiment: Cytotoxicity against human HeLa cells assessed as cell growth inhibition after 72 hrs by MTT assay; format: functional, cell-based
Outline: (§1)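 MTT growth assay in human cancer lines (MCF-7, HepG2, BGC-823, HeLa, A549), 72 h after treatment; 5-fluorouracil as reference. IC50 (μg/mL) taken as concentration giving 50% growth inhibition versus untreated control.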

HepG2 [2] = experiment: Cytotoxicity against human HepG2 cells assessed as cell growth inhibition after 72 hrs by MTT assay; format: functional, cell-based; details: HepG2, 72 h; outline: as §1
A549 [3] = experiment: Cytotoxicity against human A549 cells assessed as cell growth inhibition after 72 hrs by MTT assay; format: functional, cell-based; details: A549, 72 h; outline: as §1
[4] = Cytotoxicity against human BCG823 cells assessed as cell growth inhibition after 72 hrs by MTT assay; format: functional, cell-based; details: BCG823, 72 h; outline: as §1
MCF7 [5] = experiment: Cytotoxicity against human MCF7 cells assessed as cell growth inhibition after 72 hrs by MTT assay; format: functional, cell-based; details: MCF7, 72 h; outline: as §1
A549 [6] = experiment: Cytotoxicity against human A549 cells assessed as cell growth inhibition at 20 ug/ml after 72 hrs by MTT assay; format: functional; details: A549, 72 h, read-out: GI
HeLa [7] = experiment: Cytotoxicity against human HeLa cells assessed as cell growth inhibition at 20 ug/ml after 72 hrs by MTT assay; format: functional; details: read-out: GI
MCF7 [8] = experiment: Cytotoxicity against human MCF7 cells assessed as cell growth inhibition at 20 ug/ml after 72 hrs by MTT assay; format: functional; details: MCF7, 72 h, read-out: GI
[9] = system: MCF-7, HepG2, BGC-823, HeLa, A549 cancer cell lines (Homo sapiens); experiment: Cytotoxicity against human MCF-7, HepG2, BGC-823, HeLa and A549 cells assessed as cell growth inhibition at 20 ug/ml after 72 hrs by MTT assay; details: read-out: GI
[10] = Cytotoxicity against human BCG823 cells assessed as cell growth inhibition at 20 ug/ml after 72 hrs by MTT assay; format: functional; details: BCG823, 72 h, read-out: GI
HepG2 [11] = experiment: Cytotoxicity against human HepG2 cells assessed as cell growth inhibition at 20 ug/ml after 72 hrs by MTT assay; format: functional; details: HepG2, 72 h, read-out: GI

Structure (SMILES) | IC50 (HeLa [1]) [µg/mL] | IC50 (HepG2 [2]) [µg/mL] | IC50 (A549 [3]) [µg/mL] | IC50 [4] [µg/mL] | IC50 (MCF7 [5]) [µg/mL] | inhibition of growth at 20 µg/mL (A549 [6]) [%] | inhibition of growth at 20 µg/mL (HeLa [7]) [%] | inhibition of growth at 20 µg/mL (MCF7 [8]) [%] | inhibition at 72 h, 20 ug/ml [9] [%] | inhibition of growth at 20 µg/mL [10] [%] | inhibition of growth at 20 µg/mL (HepG2 [11]) [%]
CN(C(=O)NC(=O)c1ccccc1[N+](=O)[O-])c1nc(C(F)(F)F)c(C(=O)N/N=C/c2ccc([N+](=O)[O-])cc2)s1 | 18.4 (≈ 32.6 µM) | 25.2 (≈ 44.6 µM) | 17.6 (≈ 31.2 µM) | 15.7 (≈ 27.7 µM) | 21.2 (≈ 37.5 µM) |  |  |  |  |  | 
CN(C(=O)NC(=O)c1cccc(C(F)(F)F)c1)c1nc(C(F)(F)F)c(C(=O)N/N=C/c2ccccc2C(F)(F)F)s1 | 7.37 (≈ 12.1 µM) | 10.4 (≈ 17 µM) | 12.1 (≈ 19.8 µM) | 7.29 (≈ 11.9 µM) | 7.69 (≈ 12.6 µM) |  |  |  |  |  | 
CN(C(=O)NC(=O)c1ccc(Cl)cc1Cl)c1nc(C(F)(F)F)c(C(=O)N/N=C/c2ccc([N+](=O)[O-])cc2)s1 | 5.12 (≈ 8.69 µM) | 6.85 (≈ 11.6 µM) | 6.44 (≈ 10.9 µM) | 2.13 (≈ 3.61 µM) | 6.74 (≈ 11.4 µM) |  |  |  |  |  | 
CNc1nc(C)c(C(=O)N/N=C/c2ccccc2C(F)(F)F)s1 | > 100 | > 100 | > 100 | > 100 | > 100 | < 30 | < 30 | < 30 | < 30 | < 30 | < 30
CCOC(=O)c1sc(NC)nc1C |  |  |  |  |  | < 10 | < 10 | < 10 | < 10 | < 10 | < 10
CN(C(=O)NC(=O)c1ccc(Cl)cc1Cl)c1nc(C(F)(F)F)c(C(=O)N/N=C/c2cc(C(F)(F)F)cc(C(F)(F)F)c2)s1 | > 100 | > 100 | > 100 | > 100 | > 100 |  |  |  |  |  | 
CN(C(=O)NC(=O)c1c(F)cccc1F)c1nc(C(F)(F)F)c(C(=O)N/N=C/c2ccccc2C(F)(F)F)s1 | 19.6 (≈ 33.8 µM) | 26.1 (≈ 45 µM) | 17.9 (≈ 30.9 µM) | 16.9 (≈ 29.3 µM) | 20.4 (≈ 35.3 µM) |  |  |  |  |  | 
CN(C(=O)NC(=O)c1ccc(F)c(F)c1)c1nc(C(F)(F)F)c(C(=O)N/N=C/c2ccc([N+](=O)[O-])cc2)s1 | 5.08 (≈ 9.13 µM) | 6.23 (≈ 11.2 µM) | 5.78 (≈ 10.4 µM) | 2.99 (≈ 5.37 µM) | 4.81 (≈ 8.64 µM) |  |  |  |  |  | 
Cc1nc(N(C)C(=O)NC(=O)c2ccc(Cl)cc2Cl)sc1C(=O)N/N=C/c1ccc(C(F)(F)F)cc1 | 20.3 (≈ 36.4 µM) | > 100 | 30.2 (≈ 54.1 µM) | 38 (≈ 68 µM) | 24.5 (≈ 43.9 µM) |  |  |  |  |  | 
CNc1nc(C)c(C(=O)N/N=C/c2cc(C(F)(F)F)cc(C(F)(F)F)c2)s1 | > 100 | > 100 | > 100 | > 100 | > 100 | < 30 | < 30 | < 30 | < 30 | < 30 | < 30
Cc1nc(N(C)C(=O)NC(=O)c2c(F)cccc2F)sc1C(=O)N/N=C/c1cc(C(F)(F)F)cc(C(F)(F)F)c1 | 12.2 (≈ 20.6 µM) | 11.4 (≈ 19.1 µM) | 13 (≈ 21.9 µM) | 14.1 (≈ 23.7 µM) | 11.6 (≈ 19.6 µM) |  |  |  |  |  | 
CN(C(=O)NC(=O)c1ccc(Cl)cc1Cl)c1nc(C(F)(F)F)c(C(=O)N/N=C/c2ccc(C(F)(F)F)cc2)s1 | 7.99 (≈ 13 µM) | 12.4 (≈ 20.3 µM) | 9.4 (≈ 15.4 µM) | 3.08 (≈ 5.03 µM) | 8.42 (≈ 13.8 µM) |  |  |  |  |  | 
CNc1nc(C)c(C(=O)N/N=C/c2ccc(C(F)(F)F)cc2)s1 | > 100 | > 100 | > 100 | > 100 | > 100 | < 30 | < 30 | < 30 | < 30 | < 30 | < 30
CN(C(=O)NC(=O)c1c(F)cccc1F)c1nc(C(F)(F)F)c(C(=O)N/N=C/c2cc(C(F)(F)F)cc(C(F)(F)F)c2)s1 | 5.62 (≈ 8.68 µM) | 6.28 (≈ 9.7 µM) | 17.3 (≈ 26.7 µM) | 5.28 (≈ 8.16 µM) | 6.85 (≈ 10.6 µM) |  |  |  |  |  | 
CN(C(=O)NC(=O)c1cccc([N+](=O)[O-])c1)c1nc(C(F)(F)F)c(C(=O)N/N=C/c2ccccc2C(F)(F)F)s1 | 4.15 (≈ 7.05 µM) | 4.8 (≈ 8.16 µM) | 5.45 (≈ 9.26 µM) | 3.97 (≈ 6.75 µM) | 4.73 (≈ 8.04 µM) |  |  |  |  |  | 
CN(C(=O)NC(=O)c1ccccc1F)c1nc(C(F)(F)F)c(C(=O)N/N=C/c2cc(C(F)(F)F)cc(C(F)(F)F)c2)s1 | 4.98 (≈ 7.91 µM) | 4.47 (≈ 7.1 µM) | 5.43 (≈ 8.63 µM) | 4.23 (≈ 6.72 µM) | 6.16 (≈ 9.79 µM) |  |  |  |  |  | 
